Test results published in ChEMBL document CHEMBL1122809, “Improved synthesis and antitumor activity of 2-bromo-2'-deoxyadenosine” (1984).

Assays:
L1210 [1] = experiment: Antitumor activity expressed percentage increase in life span was determined against inoculated L1210 leukemia cells (1*10e5) in mice by 22.5 mg/kg dosage of compound (qd (x 3), for days 1,5,9); type: functional; settings: Mus musculus
In short: (§1)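 L1210 cells were given intraperitoneally to female mice (~18 g). Freshly prepared drug was injected at 0.01 mL/g, dose per injection, and saline-injected controls were run. The end point was duration of survival. ILS was calculated as percent increase in mean life span over controls. Mice surviving 60 days or more counted as long-term survivors, scored as 60 days.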

B16 melanoma (mouse) [2] = experiment: Antitumor activity was evaluated by measuring mean life span in tumor (B16 melanoma) inoculated mice at 11.3 mg/kg (qd3hx8),days 1,4,7,10
L1210 [3] = experiment: Antitumor activity expressed as life span was determined against inoculated L1210 leukemia cells (1*10e5) in mice by 5.6 mg/kg dosage of compound (qd (x 3), for days 1, 4, 7); type: functional, Mus musculus
In short: (§2)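 Female mice (~18 g, housed six per cage) received L1210 cells intraperitoneally on day 0. Drug was made fresh and injected at 0.01 mL/g; the stated dose is per injection. Controls received the same volume of 0.154 M NaCl. Survival was followed, with deaths assigned to tumour by necropsy or to drug toxicity by set criteria. Life span is given as mean ± SD.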

L1210 [4] = experiment: Antitumor activity expressed percentage increase in life span was determined against inoculated L1210 leukemia cells (1*10e6) in mice by 50 mg/kg dosage of compound (qd (x 3), for days 1- 7); type: functional; settings: Mus musculus
In short: (§3)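 Female mice of about 18 g (BDF1, DBA/2 or C57Bl/6 stocks used) were inoculated intraperitoneally with 1 × 10^6 L1210 cells. Freshly prepared drug was given once daily from about 24 h after inoculation at 0.01 mL/g, with the dose stated per injection. Controls received 0.154 M NaCl, and groups held 6 mice. %ILS was taken from mean survival, with mice alive at 60 days or more counted as 60 days.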

M5076 = experiment: Antitumor activity was evaluated by measuring mean life span in tumor (M5076) inoculated mice at 5.6 mg/kg (qd3hx8),days 1-34; type: functional, Mus musculus
In short: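 Female mice of about 18 g received subcutaneous M5076 implants matching those used for serial passage. Drug was freshly prepared and injected at 0.01 mL/g every 3 h (×8) on every 3rd day from day 1 to day 34, with the dose stated per injection. Controls received 0.154 M NaCl. Groups held 18 mice (11 in one group). Mean life span was reported as mean ± SD, and tumor volume was also assessed.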

L1210 [5] = experiment: Antitumor activity expressed percentage increase in life span was determined against inoculated L1210 leukemia cells (1*10e5) in mice by 45 mg/kg dosage of compound (qd (x 3), for days 1,5,9); type: functional; settings: Mus musculus; in short: as §1
L1210 [6] = experiment: Antitumor activity expressed as life span was determined against inoculated L1210 leukemia cells (1*10e6) in mice by 140 mg/kg dosage of compound (qd (x 3), for days 1, 4, 7); type: functional, Mus musculus; in short: as §2
L1210 [7] = experiment: Antitumor activity expressed percentage increase in life span was determined against inoculated L1210 leukemia cells (1*10e5) in mice by 17.3 mg/kg dosage of compound (qd (x 3), for days 1,5,9); type: functional; settings: Mus musculus; in short: as §1
L1210 [8] = experiment: Antitumor activity expressed percentage increase in life span was determined against inoculated L1210 leukemia cells (1*10e6) in mice by 30 mg/kg dosage of compound (qd (x 3), for days 1- 7); type: functional; settings: Mus musculus; in short: as §1
L1210 [9] = experiment: Antitumor activity expressed percentage increase in life span was determined against inoculated L1210 leukemia cells (1*10e5) in mice by 5.6 mg/kg dosage of compound (qd (x 3), for days 1,5,9); type: functional; settings: Mus musculus; in short: as §1
L1210 [10] = experiment: Antitumor activity expressed as life span was determined against inoculated L1210 leukemia cells (1*10e6) in mice by 70 mg/kg dosage of compound (qd (x 3), for days 1, 4, 7); type: functional, Mus musculus; in short: as §2
L1210 [11] = experiment: Antitumor activity expressed as life span was determined against inoculated L1210 leukemia cells (1*10e6) in mice by 5.6 mg/kg dosage of compound (qd (x 3), for days 1, 4, 7,10,13,16); type: functional, Mus musculus; in short: as §2
L1210 [12] = experiment: Antitumor activity expressed as life span was determined against inoculated L1210 leukemia cells (1*10e6) in mice by 30 mg/kg dosage of compound (qd (x 3), for days 1- 7); type: functional, Mus musculus; in short: as §2
L1210 [13] = experiment: Antitumor activity expressed percentage increase in life span was determined against inoculated L1210 leukemia cells (1*10e6) in mice by 5.6 mg/kg dosage of compound (qd (x 3), for days 1, 4, 7,10,13,16); type: functional; settings: Mus musculus
L1210 [14] = experiment: Antitumor activity expressed as life span was determined against inoculated L1210 leukemia cells (1*10e6) in mice by 70 mg/kg dosage of compound (qd (x 3), for days 1- 7); type: functional, Mus musculus; in short: as §2
L1210 [15] = experiment: Antitumor activity expressed percentage increase in life span was determined against inoculated L1210 leukemia cells (1*10e6) in mice by 70 mg/kg dosage of compound (qd (x 3), for days 1, 4, 7); type: functional; settings: Mus musculus; in short: as §3
L1210 [16] = experiment: Antitumor activity expressed percentage increase in life span was determined against inoculated L1210 leukemia cells (1*10e5) in mice by 11.3 mg/kg dosage of compound (qd (x 3), for days 1, 4, 7,10,13,16); type: functional; settings: Mus musculus; in short: as §1
L1210 [17] = experiment: Antitumor activity expressed as life span was determined against inoculated L1210 leukemia cells (1*10e5) in mice by 5.6 mg/kg dosage of compound (q 3 h (x 8), for days 1, 4, 7,10,13,16)
L1210 [18] = experiment: Antitumor activity expressed percentage increase in life span was determined against inoculated L1210 leukemia cells (1*10e5) in mice by 5.6 mg/kg dosage of compound (qd (x 3), for days 1, 4, 7); type: functional; settings: Mus musculus; in short: as §1
B16 melanoma (mouse) [19] = experiment: Antitumor activity was evaluated by measuring mean life span in tumor (B16 melanoma) inoculated mice at 22.5 mg/kg (qd3hx8),days 1,4,7,10,13,16
L1210 [20] = experiment: Antitumor activity expressed as life span was determined against inoculated L1210 leukemia cells (1*10e6) in mice by 11.3 mg/kg dosage of compound (qd (x 3), for days 1, 4, 7,10,13,16); type: functional, Mus musculus; in short: as §2
B16 melanoma (mouse) [21] = experiment: Antitumor activity was evaluated by measuring mean life span in tumor (B16 melanoma) inoculated mice at 22.5 mg/kg (qd3hx8),days 1,4,7,10
L1210 [22] = experiment: Antitumor activity expressed percentage increase in life span was determined against inoculated L1210 leukemia cells (1*10e6) in mice by 22.5 mg/kg dosage of compound (qd (x 3), for days 1, 4, 7); type: functional; settings: Mus musculus; in short: as §1
L1210 [23] = experiment: Antitumor activity expressed as life span was determined against inoculated L1210 leukemia cells (1*10e5) in mice by 22.5 mg/kg dosage of compound (qd (x 3), for days 1,5,9); type: functional, Mus musculus; in short: as §2
L1210 [24] = experiment: Antitumor activity expressed percentage increase in life span was determined against inoculated L1210 leukemia cells (1*10e5) in mice by 11.3 mg/kg dosage of compound (qd (x 3), for days 1, 4, 7); type: functional; settings: Mus musculus; in short: as §1

SMILES: Nc1nc(Br)nc2c1ncn2[C@H]1C[C@H](O)[C@@H](CO)O1
- ILS at 22.5 mg/kg (L1210 [1]): 176%
- Life span (B16 melanoma (mouse) [2]): 23.11 days
- Life span (L1210 [3]): 11.75 days
- ILS at 50 mg/kg (L1210 [4]): 42%
- Life span (M5076): 34.44 days
- ILS at 45 mg/kg (L1210 [5]): 387%
- Life span (L1210 [6]): 8 days
- ILS at 17.3 mg/kg (L1210 [7]): 81%
- ILS at 30 mg/kg (L1210 [8]): 21%
- ILS at 5.6 mg/kg (L1210 [9]): 59%
- Life span (L1210 [10]): 6.5 days
- Life span (L1210 [11]): 10.5 days
- Life span (L1210 [12]): 7.67 days
- ILS at 5.6 mg/kg (L1210 [13]): 48%
- Life span (L1210 [14]): 7 days
- ILS at 70 mg/kg (L1210 [15]): 3%
- ILS at 11.3 mg/kg (L1210 [16]): 128%
- Life span (L1210 [17]): 11.83 days
- ILS at 5.6 mg/kg (L1210 [18]): 60%
- Life span (B16 melanoma (mouse) [19]): 19.22 days
- Life span (L1210 [20]): 13.17 days
- Life span (B16 melanoma (mouse) [21]): 20.89 days
- ILS at 22.5 mg/kg (L1210 [22]): 137%
- Life span (L1210 [23]): 21.42 days
- ILS at 11.3 mg/kg (L1210 [24]): 95%
